Source: ChEMBL document CHEMBL3817796, “Discovery of Novel 15-Lipoxygenase Activators To Shift the Human Arachidonic Acid Metabolic Network toward Inflammation Resolution” (J Med Chem, 2016)
pIC50: −log10 of the molar value. Activity calls are given as the source filed them. The calls are words filed in the database; no cut-off is given here.

Key:
[1] = target: T1, Polyunsaturated fatty acid lipoxygenase ALOX15 (Homo sapiens) (UniProt P16050); test: Activation of wild-type His6-tagged human 15-LOX expressed in Escherichia coli Rosetta DE3 assessed as 15-HpETE formation at 40 uM pre-incubated for 1 min before arachidonic acid substrate addition by cell free assay
T1 sequence (whole entry): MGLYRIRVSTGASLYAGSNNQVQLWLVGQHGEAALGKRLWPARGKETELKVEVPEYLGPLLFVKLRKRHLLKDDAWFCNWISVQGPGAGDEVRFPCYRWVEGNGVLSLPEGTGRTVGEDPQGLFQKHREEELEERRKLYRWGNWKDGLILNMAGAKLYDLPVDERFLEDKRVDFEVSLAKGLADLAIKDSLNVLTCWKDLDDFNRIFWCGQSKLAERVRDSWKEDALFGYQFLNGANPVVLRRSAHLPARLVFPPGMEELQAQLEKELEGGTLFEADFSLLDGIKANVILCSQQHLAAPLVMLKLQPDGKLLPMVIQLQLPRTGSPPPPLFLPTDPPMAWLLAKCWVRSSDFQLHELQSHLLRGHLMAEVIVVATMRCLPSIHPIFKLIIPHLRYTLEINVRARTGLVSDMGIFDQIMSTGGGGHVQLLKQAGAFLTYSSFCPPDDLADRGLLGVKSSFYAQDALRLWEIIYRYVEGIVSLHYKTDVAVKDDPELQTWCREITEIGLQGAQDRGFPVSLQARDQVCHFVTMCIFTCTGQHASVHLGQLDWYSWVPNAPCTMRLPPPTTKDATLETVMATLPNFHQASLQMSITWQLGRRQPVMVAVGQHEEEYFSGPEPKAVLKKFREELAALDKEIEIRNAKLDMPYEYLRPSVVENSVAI

[2] = target: T1, Polyunsaturated fatty acid lipoxygenase ALOX15 (Homo sapiens); test: Activation of 15-LOX in human whole blood assessed as increase in 13-HODE production at 100 uM pre-incubated for 20 mins before stimulation with LPS and A23187 for 120 mins by LC-MS/MS method; assay type: tissue-based
How it was run: (§1)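 Human blood preincubated 20 min at 37 °C with DMSO vehicle or compound in DMSO. LPS added at 100 μg/mL for 24 h at 37 °C, then A23187 at 20 μg/mL final. Samples frozen in liquid nitrogen at time points, lysed by freeze–thaw, with PGB2 internal standard. Analysed by C18 LC-MRM MS, negative ion. Change = control-normalized concentration minus 1, ×100%; 120 min value from AUC.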

[3] = tested on: Blood; test: Reduction in LTB4 in production in human whole blood at 100 uM pre-incubated for 20 mins before stimulation with LPS and A23187 for 120 mins by LC-MS/MS method; assay type: functional; set-up: scale not given: the % may be the effect or the level left; how it was run: as §1
[4] = target: T2, Prostaglandin G/H synthase 2 (Homo sapiens) (UniProt P35354); test: Inhibition of COX2 (unknown origin) assessed as reduction in PGG2 to PGH2 conversion by measuring N,N,N',N'-tetramethyl-p-phenylenediamine oxidation at 100 uM by spectrophotometry
T2 sequence (whole entry): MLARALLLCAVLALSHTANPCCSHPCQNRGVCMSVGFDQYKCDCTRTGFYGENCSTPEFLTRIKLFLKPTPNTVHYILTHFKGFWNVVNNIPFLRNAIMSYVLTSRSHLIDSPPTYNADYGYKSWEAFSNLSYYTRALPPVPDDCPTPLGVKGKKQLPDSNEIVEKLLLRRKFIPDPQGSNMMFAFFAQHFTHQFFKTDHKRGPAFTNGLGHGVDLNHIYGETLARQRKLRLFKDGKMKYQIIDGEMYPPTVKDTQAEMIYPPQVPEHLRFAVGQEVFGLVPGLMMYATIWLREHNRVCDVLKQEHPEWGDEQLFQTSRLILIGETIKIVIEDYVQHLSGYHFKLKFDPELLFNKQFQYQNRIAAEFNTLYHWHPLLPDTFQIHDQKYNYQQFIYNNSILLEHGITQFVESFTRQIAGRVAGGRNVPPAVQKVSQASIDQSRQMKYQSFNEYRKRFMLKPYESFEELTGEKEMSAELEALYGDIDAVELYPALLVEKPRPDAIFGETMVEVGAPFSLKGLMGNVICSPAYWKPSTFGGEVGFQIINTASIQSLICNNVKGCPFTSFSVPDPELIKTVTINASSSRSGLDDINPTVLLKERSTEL

[5] = target: Prostaglandin G/H synthase 1 (Homo sapiens) (UniProt P23219); test: Activation of COX1 (unknown origin) assessed as PGG2 to PGH2 conversion by measuring N,N,N',N'-tetramethyl-p-phenylenediamine oxidation at 100 uM by spectrophotometry
Chain of Prostaglandin G/H synthase 1 (Homo sapiens) (P23219 whole entry): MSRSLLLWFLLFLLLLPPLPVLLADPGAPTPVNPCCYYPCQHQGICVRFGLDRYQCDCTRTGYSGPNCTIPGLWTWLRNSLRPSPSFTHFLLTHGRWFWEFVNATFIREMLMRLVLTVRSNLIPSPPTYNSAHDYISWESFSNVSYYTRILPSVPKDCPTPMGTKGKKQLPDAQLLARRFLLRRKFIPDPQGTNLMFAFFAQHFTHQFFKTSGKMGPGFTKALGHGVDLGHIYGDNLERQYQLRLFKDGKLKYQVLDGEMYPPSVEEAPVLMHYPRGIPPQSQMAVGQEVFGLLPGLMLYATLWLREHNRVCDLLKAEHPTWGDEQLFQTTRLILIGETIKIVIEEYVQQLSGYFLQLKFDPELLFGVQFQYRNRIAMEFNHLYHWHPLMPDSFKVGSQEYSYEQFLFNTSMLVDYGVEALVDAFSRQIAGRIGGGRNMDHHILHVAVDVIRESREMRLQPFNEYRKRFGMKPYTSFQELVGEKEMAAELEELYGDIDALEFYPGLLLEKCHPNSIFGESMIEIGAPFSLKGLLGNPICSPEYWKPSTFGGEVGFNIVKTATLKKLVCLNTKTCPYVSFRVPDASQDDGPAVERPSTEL

[6] = target: T3, Prostaglandin E synthase (Homo sapiens, UniProt O14684); test: Inhibition of mPGES-1 (unknown origin) assessed as reduction in conversion of PGH2 to PGE2 by EIA method
T3 sequence (O14684 whole entry): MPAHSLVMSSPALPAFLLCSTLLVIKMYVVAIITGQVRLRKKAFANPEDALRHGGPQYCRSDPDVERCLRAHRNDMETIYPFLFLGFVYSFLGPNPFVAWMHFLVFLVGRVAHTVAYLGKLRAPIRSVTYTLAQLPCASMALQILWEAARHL
How it was run: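 mPGES-1 activity taken as conversion of PGH2 to PGE2, with PGE2 measured by EIA. Compound handled as in the 15-LOX assay.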

[7] = target: T1, Polyunsaturated fatty acid lipoxygenase ALOX15 (Homo sapiens); test: Activation of 15-LOX in human PMN assessed as 15-HETE production at 6.2 to 40 uM pre-incubated for 15 mins before A23187, Ca2+ and Mg2+ stimulation for 1 hr by LC-MS method
How it was run: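 PMNs preincubated 15 min at 37 °C with compound or vehicle, then stimulated 1 h at 37 °C with 10 μM A23187 plus 2 mM Ca2+ and 2 mM Mg2+. Reactions stopped with cold methanol. Eicosanoids quantified by LC-MS.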

[8] = target: T1, Polyunsaturated fatty acid lipoxygenase ALOX15 (Homo sapiens); test: Activation of 15-LOX in human whole blood assessed as increase in 15-HETE production at 100 uM pre-incubated for 20 mins before stimulation with LPS and A23187 for 120 mins in presence of 0.16 to 20 uM 5-LOX inhibitor Zileuton by LC-MS/MS method; assay type: tissue-based; how it was run: as §1
[9] = target: T1, Polyunsaturated fatty acid lipoxygenase ALOX15 (Homo sapiens); test: Activation of 15-LOX in human whole blood assessed as reduction in PGE2 production at 100 uM pre-incubated for 20 mins before stimulation with LPS and A23187 for 120 mins in presence of 2 uM 5-LOX inhibitor Zileuton by LC-MS/MS method; assay type: tissue-based; how it was run: as §1

%max [1]: 85% | Activity [2]: 95% | inhibition [4]: < 5% | Activity [5]: < 5% | pIC50 [6]: 4.70 | Activity [7]: Active | Activity [8]: Active | Activity [9]: Active
Structure (SMILES): CN1CCN(CC(=O)N2N=C3/C(=C/c4ccccc4)CCCC3C2c2ccccc2)CC1 (centres undefined)
Activity [3]: 52%
